Assay results collected from several papers.
Target: Tyrosine-protein kinase CSK (CSK, Homo sapiens, UniProt P41240)

| SMILES | assay | conditions | remaining binding [%] |
| --- | --- | --- | --- |
| CN(CCCC(F)(F)F)c1nccc(-c2cnn3ncccc23)n1 | binding | 1 µM | 91 |
| N#Cc1ccc(Nc2ccc3[nH]c(=O)[nH]c3c2)c(Cl)c1 | cell-free assay, competition with immobilised ligand | 1 µM | 89 |
| F[C@@H]1CCN(c2nccc(-c3cnn4ncccc34)n2)C1 | binding | 1 µM | 100 |
| CC(=O)C1=C(C)N(c2cccc(C(F)(F)F)c2)C(=O)N[C@@H]1c1ccc(C#N)nc1 | cell-free assay, competition with immobilised ligand | 1 µM | 90 |
| N[C@H]1CCN(c2nccc(-c3cnn4ncccc34)n2)C1 | binding | 1 µM | 100 |
| FC(F)(F)Oc1cccc(-c2cnc3ccc(-c4ccncc4)nn23)c1 | cell-free assay, competition with immobilised ligand | 5 µM | 86 |
| COc1cnc(Nc2cccc(S(N)(=O)=O)c2)nc1N1CCN(c2ccccc2)C(=O)C1 | binding, competition with immobilised ligand | 1 µM | 100 |
| CC(C)CC(=O)N1CCc2nc(-c3ccc(Br)cc3)nc(N(C)Cc3ccccc3)c2C1 | cell-free assay, competition with immobilised ligand | 0.1 µM | 100 |
| O=C(NCCCN1CCOCC1)c1ccc(Nc2nccc(-c3cc4ccccc4s3)n2)cc1 | binding, competition with immobilised ligand | 1 µM | 90 |
| COc1ccnn2ncc(-c3ccnc(N(C)C)n3)c12 | binding | 1 µM | 96 |
| O=C(c1ccc(Nc2nccc(-c3cc4ccccc4s3)n2)cc1)N1CCC(N2CCCC2)CC1 | binding, competition with immobilised ligand | 1 µM | 100 |
| O=C(NCC1CCOCC1)c1n[nH]cc1NC(=O)c1c(F)cccc1F | binding, competition with immobilised ligand | 1 µM | 98 |
| CN1CCN(c2cnc3c(C4CCN(C(=O)c5ccc(OC(F)(F)F)cc5N)CC4)ncnc3c2)CC1 | cell-free assay, competition with immobilised ligand | 1 µM | 100 |
| C[C@H]1CCN(c2nccc(-c3cnn4ncccc34)n2)C1 | binding | 1 µM | 83 |
| COc1cnc(Nc2cccc(S(N)(=O)=O)c2)nc1N1CCN(c2ccccc2)CC1 | binding, competition with immobilised ligand | 1 µM | 100 |
| c1cnn2ncc(-c3ccnc(N4CCC45COC5)n3)c2c1 | binding | 1 µM | 88 |
| COc1ncc2cc3ccccc3nc2c1C#N | cell-free assay, competition with immobilised ligand | 5 µM | 100 |
| Nc1c(C(=O)NCc2ccc(C(=O)NCCCC3CCCCC3)cc2)cnn1-c1ccccc1 | cell-free assay, competition with immobilised ligand | 0.1 µM | 100 |
| Cc1ccc(-n2nc(C(C)(C)C)cc2NC(=O)Nc2ccc(-n3c(N)c(C(N)=O)c4nc5ccccc5nc43)cc2)cc1 | cell-free assay, competition with immobilised ligand | 1 µM | 0.9 |
| O=C(c1ccc(Nc2ncc(Cl)c(-c3cc4ccccc4s3)n2)cc1)N1CCC(N2CCCC2)CC1 | binding, competition with immobilised ligand | 1 µM | 87 |
| O=C(Nc1cnc(Oc2ccc(F)cc2)nc1)N1CCc2ncccc2[C@@H]1c1ccc(F)cc1 | cell-free assay, competition with immobilised ligand | 1 µM | 100 |
